Measurements published in publication PMC10099395 (Chemistry (Weinheim an Der Bergstrasse, Germany), 2022).

What was measured:
[1] = tested on: 25TAG (5′-FAM, 3′-TAMRA) (DNA, G4) TAGGGTTAGGGTTAGGGTTAGGGTT; assay: fluorescence melting; conditions: 100 mM KCl; 10 mM LiAsO2Me2, pH 7.2; 0.4 μM compound, 0.2 μM DNA
[2] = tested on: A549 cells (cisplatin-resistant non-small-cell lung carcinoma); assay: Cytotoxicity assay; type: cell-based, human; conditions: for GI50: Homo sapiens, A549, 96 h, read-out: GI50, A549
Procedure, shortened: (§1)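 Adherent cells grown in MEM GlutaMAX with 10 % FBS, 1 % penicillin/streptomycin and 1 % non-essential amino acids at 37 °C, 5 % CO₂, passaged with TrypLE. Cells were plated at 0.125×10⁵ cells mL⁻¹ and test compound in DMSO was added after 4 h ([…], 0.5 % v/v DMSO). After 96 h, CellTiter-Glo luminescence was read and viability expressed relative to the DMSO control. Each condition was run at least three times, with two technical replicates per plate.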

[3] = tested on: T98G cells (multidrug-resistant glioblastoma); assay: Cytotoxicity assay; type: cell-based; conditions: Homo sapiens, 96 h, read-out: GI50, T98G
Procedure, shortened: as §1

[4] = tested on: 25TAG (G4-DNA, hybrid-2, variant of human telomeric sequence); assay: Fluorescence-melting experiments; type: binding; conditions: pure ligand 0.4 μM, DNA 0.2 μM
Procedure, shortened: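 FAM/TAMRA-labelled oligonucleotides were annealed (95 °C, 5 min) at 0.23 μM in target-specific buffer. Final concentrations were 0.2 μM DNA and 1 μM ligand; as-synthesized mixtures were diluted in buffer without further treatment, and pure ligands were run at 0.1–1.0 μM. Melting used a 0.5 °C min⁻¹ ramp with FAM-channel fluorescence. Tm came from first-derivative peaks, and ΔTm was the difference of means from three experiments. ΔTm detection tops out at 36 °C (96 °C).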

[5] = tested on: MRC-5 cells (noncancerous lung fibroblast); assay: Cytotoxicity assay; type: cell-based; conditions: Homo sapiens, MRC5, 96 h, read-out: GI50, MRC-5
Procedure, shortened: as §1

**Q.** Which ΔT m [1] does the source give for `C[n+]1cc(NC(=O)c2ccc3ccc4ccc(C(=O)Nc5cc6ccccc6[n+](C)c5)nc4c3n2)cc2ccccc21` here?
**A.** > 30 °C

**Q.** Which results are given for `O=C(NN=Cc1ccc(C[n+]2ccccc2)cc1)c1ccc2ccc3ccc(C(=O)NN=Cc4ccc(C[n+]5ccccc5)cc4)nc3c2n1.[Br-].[Br-]` [3Ei]?
**A.** GI50 [2]: 3.2 ± 0.6 µM; GI50 [3]: 29.7 ± 2 µM; ΔTm, 25TAG, pure ligands [4]: > 30 °C; GI50 [5]: 59.1 ± 5.5 µM

**Q.** Which results are given for `C[n+]1cccc2cc(C=NNC(=O)c3ccc4ccc5ccc(C(=O)NN=Cc6ccc7c(ccc[n+]7C)c6)nc5c4n3)ccc21.[I-].[I-]` [3Ef]?
**A.** GI50 [2]: 0.4 ± 0.06 µM; selectivity index, A549 with respect to MRC-5 cells ([2]; ratio of GI50 values, 96 h): ~67; GI50 [3]: 11.2 ± 1.4 µM; GI50 [5]: 26.7 ± 2.4 µM
